Data taken from ChEMBL document CHEMBL1146933, “In silico identification of novel EGFR inhibitors with antiproliferative activity against cancer cells” (Bioorg Med Chem Lett, 2006).
The source made the active and inactive calls. No cut-off for these calls is given here.

Experiments:
[1] = molecular target: T1, Epidermal growth factor receptor (Homo sapiens, UniProt P00533); test: Inhibition of EGFR kinase activity at 10 uM; set-up: scale not given: the % may be the effect or the level left
[2] = molecular target: T1, Epidermal growth factor receptor; test: Inhibition of EGFR kinase activity at 100 uM in presence of 2.5 uM ATP; set-up: scale not given: the % may be the effect or the level left
Outline: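 EGFR purified from A431 cells, pre-incubated 30 min with 100 µM compound before kinase activity measurement. ATP held at 2.5 µM, four times below the Km for this enzyme preparation. Control was 2% DMSO. Mean ± standard deviation from 2–5 experiments in triplicate.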

MDA-MB-468 = test: Antiproliferative activity against MDA-MB-468 cells at 50 uM by MTT assay; type: functional, cell-based; settings: Homo sapiens
MDA-MB-435 = test: Antiproliferative activity against MDA-MB-435 cells at 50 uM by MTT assay; type: functional, cell-based; settings: Homo sapiens
BT-474 = test: Antiproliferative activity against BT474 cells at 50 uM by MTT assay; type: functional, cell-based; settings: Homo sapiens
A-431 [3] = test: Antiproliferative activity against A431 cells by MTT assay; type: functional, cell-based; settings: Homo sapiens
Outline: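 A431 cells grown with increasing compound concentrations; proliferation measured by MTT 48 h after treatment. Two experiments performed in triplicate.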

A-431 [4] = test: Antiproliferative activity against A431 cells at 50 uM by MTT assay after 48 hrs; type: functional, cell-based; settings: Homo sapiens
Outline: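 A431 cells exposed to 50 µM compound for 2 days; viability read by MTT. Controls grown in 0.5% DMSO. Values are percentage of control, mean ± standard deviation from three experiments run in quadruplicate.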

[5] = molecular target: T1, Epidermal growth factor receptor; test: Inhibition of EGFR kinase activity
Outline: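 EGFR purified from A431 cells, incubated with compound at varying concentrations for 30 min at room temperature. Kinase reaction then started with ATP/MgCl2 and run 30 min at 30 °C. Activity expressed as percent of inhibitor-free control; mean ± standard deviation from 1 to 3 experiments in triplicate.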

T1 sequence (P00533 whole entry): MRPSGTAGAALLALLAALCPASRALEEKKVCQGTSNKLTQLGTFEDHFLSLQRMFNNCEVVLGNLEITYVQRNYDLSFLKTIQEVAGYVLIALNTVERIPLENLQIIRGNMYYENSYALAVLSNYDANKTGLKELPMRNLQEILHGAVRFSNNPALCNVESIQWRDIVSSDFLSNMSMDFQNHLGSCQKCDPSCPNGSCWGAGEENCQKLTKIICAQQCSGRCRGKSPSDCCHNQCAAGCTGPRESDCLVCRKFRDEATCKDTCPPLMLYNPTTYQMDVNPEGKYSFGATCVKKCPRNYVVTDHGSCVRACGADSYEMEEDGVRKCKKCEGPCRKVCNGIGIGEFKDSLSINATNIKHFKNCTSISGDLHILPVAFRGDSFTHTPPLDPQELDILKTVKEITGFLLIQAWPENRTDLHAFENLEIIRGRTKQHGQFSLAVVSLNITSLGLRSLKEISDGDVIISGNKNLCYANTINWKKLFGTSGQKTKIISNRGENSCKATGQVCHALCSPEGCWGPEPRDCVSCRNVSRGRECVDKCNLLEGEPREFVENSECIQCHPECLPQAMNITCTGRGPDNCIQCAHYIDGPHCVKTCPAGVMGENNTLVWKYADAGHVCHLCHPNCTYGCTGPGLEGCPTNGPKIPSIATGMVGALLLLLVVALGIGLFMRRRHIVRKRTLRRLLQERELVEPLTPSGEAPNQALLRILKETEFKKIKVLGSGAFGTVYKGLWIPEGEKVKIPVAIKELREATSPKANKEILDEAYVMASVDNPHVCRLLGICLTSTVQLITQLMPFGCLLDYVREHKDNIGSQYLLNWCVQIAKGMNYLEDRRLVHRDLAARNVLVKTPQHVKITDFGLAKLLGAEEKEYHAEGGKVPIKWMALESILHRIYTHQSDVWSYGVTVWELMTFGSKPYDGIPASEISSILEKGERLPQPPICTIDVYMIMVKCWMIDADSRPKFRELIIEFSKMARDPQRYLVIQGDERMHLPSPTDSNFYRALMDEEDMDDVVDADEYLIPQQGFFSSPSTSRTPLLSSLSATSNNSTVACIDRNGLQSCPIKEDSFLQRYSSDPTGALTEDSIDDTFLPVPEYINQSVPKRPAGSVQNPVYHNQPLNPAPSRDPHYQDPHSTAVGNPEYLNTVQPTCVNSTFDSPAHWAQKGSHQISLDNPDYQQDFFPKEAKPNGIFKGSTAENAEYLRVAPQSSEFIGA

Row | SMILES | Activity [1] | Activity [2] | Activity (MDA-MB-468) | Activity (MDA-MB-435) | Activity (BT-474) | IC50 (A-431 [3]) | Activity (A-431 [4]) | IC50 [5]
1 | O=NC1=C(NNc2ccccc2)C(=O)c2ccccc21 | inactive | 50.3% | Active | Active | Active | 6 µM |  | 
2 | Cc1cccc(-n2ncc3c(NCc4ccc5c(c4)OCO5)ncnc32)c1 | 40% | 48.4% | Active | Active | Active |  | Active | 15 µM
3 | Oc1[nH]c2ccc(I)cc2c1/N=N/c1cccc2cccnc12 | inactive | 50% | Active | Active | Active | 1 µM | Active | 
4 | Cc1ccc(-c2cc(NC(=O)c3cccs3)[nH]n2)cc1 | inactive | 44.1% | inactive | inactive | inactive |  | inactive | 
5 | Nc1[nH]nc2nc(-c3ccco3)c3c(c12)CCCC3 | inactive | 44.5% | Active | Active | Active |  | Active | 
6 | O=C(CSc1nc(O)cc(-c2ccccc2)n1)N1c2ccccc2CCc2ccccc21 | inactive | 41.1% | Active | Active | Active |  | Active | 
7 | C=CCOc1ccc2c(c1)C(=NO)c1cc(OCC=C)ccc1-2 | inactive | 55.3% | Active | Active | Active |  | Active | 
